Data on 79 molecules can be found in PubChem BioAssay AID449757 (Broad Institute, 2010).

Active and inactive are the calls of the source.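 The calls were made as follows: active = compounds whose fitted caspase activation midpoint falls no more than tenfold above the top tested dose; inconclusive = flat fit with activity between 30 and 70 percent, or failed fit; inactive = the rest.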 Bounds are passed on as bounds.

For orientation: AC50 means the midpoint of the concentration-response curve, whichever way the signal moves.

The subject of this assay is MEF Flag-A1-IRES-BIM, caspase-Glo luminescence, 3 h. The assay can be described thus: Caspase-Glo signal, Flag-A1-IRES-BIM MEF cells – cell-based, alternate construct, luminescence, A1 (Bcl2A1) inhibitor project, dose response (AID 449757). In a few lines: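 material = Flag-A1-IRES-BIM-primed MEF cells | quantity = 2500 cells/well | buffer or medium = RPMI-1640 growth medium with 10% FBS | doses = 100 nL compound added per well by pin transfer | incubation = 3-h compound at 37 °C, 30-min cooling, 1-h reagent at RT | detection = CaspaseGlo luminescence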
For the molecule `NS(=O)(=O)c1ccc(N/N=C2/CCCCC2C2CCCCC2)c([N+](=O)[O-])c1` (centres undefined), the AC50 was 32.3 µM.
As for `Cc1nn(Cc2ccc(Cl)cc2Cl)c(C)c1NC(=O)Cn1nc([N+](=O)[O-])c(Cl)c1C`, the figure is > 35 µM (inactive).
As for `COc1cc(/C=C(/C#N)c2nc3ccccc3[nH]2)ccc1OCC(=O)Nc1ccccc1C`, the figure is 6.32 µM.
In the case of `COc1ccccc1-c1cn[nH]c1-c1ccc(OCc2ccccc2)cc1O`, the AC50 is > 35 µM (inactive).
Then `COc1cc(NC(=O)c2ccccc2)c(OC)cc1NC(=O)Cc1ccc(Br)cc1`, with > 35 µM (inactive).
Consider `CCCCCCCC/C=C\CCCCCCCC(=O)NCCc1ccc(O)c(O)c1`, for which the AC50 was 11.6 µM.
Then `CCOC(=O)C(C(=O)OCC)c1cc(Br)c2noc3c2c1C(=O)c1ccccc1-3`, with 14.8 µM; and `COc1ccc(C2Nc3ccc4ccccc4c3-c3c2c(=O)oc2ccccc32)cc1` (centres undefined), with 14.9 µM.
Then `N#C/C(=C\c1ccc(OCc2ccccc2)cc1)C(=O)Nc1nc2c(s1)CCN(Cc1ccccc1)C2`, with > 35 µM (inactive); and `O=C(c1ccc(COc2ccc3ccccc3c2)o1)N1N=C(C(F)F)CC1(O)C(F)F` (centres undefined), with > 35 µM (inactive).
As to `COC(=O)c1ccc2c(c1)C(C)(C)C(/C=C/c1ccc(O)cc1)=[N+]2C`, the AC50 was 12.4 µM.
As for `COc1cc2ncnc(NCc3ccc(F)cc3)c2cc1OC`, the figure is > 35 µM (inactive); as for `CCn1c(SCC(=O)c2ccccc2)nnc1-c1cc2cc(Br)ccc2o1`, > 35 µM (inactive).
Take `COC(=O)c1ccc2c(=O)n(Cc3ccc4c(c3)OCO4)c(=S)[nH]c2c1`: the AC50 was > 35 µM (inactive).
Then `Cn1c(=NC(=O)CCl)sc2ccccc21`, with > 35 µM (inactive).
As for `O=C(NCCc1ccccc1)C(c1cccs1)N(C(=O)CCl)c1ccc(Cl)cc1` (centres undefined), the figure is 13.3 µM; as for `O=C(Nc1ccc([N+](=O)[O-])cc1)c1nc[nH]c1C(=O)NC1CCCCC1`, > 35 µM (inactive); as for `CCCc1ccc(OCc2ccc(C(=O)N/N=C/c3cccc([N+](=O)[O-])c3)o2)c(OC)c1`, 6.57 µM.
As for `Cc1ccc(NC(=O)c2ccc(N/N=C/c3cccc(O)c3)c([N+](=O)[O-])c2)cc1`, the concentration at half-maximal activity (AC50) was 34.6 µM.
Then `CCc1ccccc1NC(=O)C(CC)Sc1nc2cc3c(cc2c(=O)n1Cc1ccco1)OCO3` (centres undefined), with > 35 µM (inactive); and `CC(=O)OC(C)(C)/C=C/C(=O)[C@](C)(O)C1[C@H](O)C[C@@]2(C)C3CC=C4C(C[C@H](O)C(=O)C4(C)C)[C@]3(C)C(=O)C[C@]12C` (some centres undefined), with > 35 µM (inactive); and `CCOC(=O)c1c(C)oc2c1c(CN1CCN(C(=O)OCC)CC1)c(O)c1ccccc12`, with 7.15 µM.
As for `COc1ccc(NC(=O)c2cccc3c2C(=O)c2ccc(-c4ccc(F)cc4OCc4ccccc4)cc2S3(=O)=O)cc1`, the figure is > 35 µM (inactive); as for `CCOc1cccc(C(=O)Nc2cccc(-c3nnc(-c4ccc(C)cc4)o3)c2)c1`, 8.37 µM; as for `COc1ccc(-c2ccc3c(c2)S(=O)(=O)c2cccc(C(=O)NCCOc4ccccc4)c2C3=O)cc1OC`, > 35 µM (inactive).
As for `Cc1ccc2c(c1)c(C1=c3ccccc3=NC1=O)c(O)n2C`, the figure is > 35 µM (inactive); as for `CCc1ccc(NC(=O)c2nc(S(=O)(=O)Cc3ccccc3)ncc2Cl)cc1`, > 35 µM (inactive).
On to `Cc1ccc(C(=O)COC(=O)c2ccc3c(c2)C(=O)N(c2cccc4ncccc24)C3=O)cc1`, for which the AC50 is 36.1 µM.
For `O=c1c(Cl)c(Cl)cnn1Cc1ccccc1Cl`, the AC50 is > 35 µM (inactive).
As for `CC1=CC(=O)C(C(C)C)=C/C1=N/OS(=O)(=O)c1ccccc1`, the figure is 6.53 µM; as for `COc1cc(NC(=O)c2ccc(C)cc2C)ccc1NC(=O)c1cc2ccccc2o1`, 32.3 µM; as for `CCOc1cc(C(=O)CSc2nnc(CNc3ccc(Cl)cc3)o2)ccc1NC(=O)CC`, 15.3 µM.
Turning to `CC(C)(C)c1ccc2c(c1)OC(C(=O)N/N=C\c1ccc[nH]1)CO2` (centres undefined), the AC50 was > 35 µM (inactive).
Then `Cc1cc(=O)[nH]c(SCC(=O)Nc2ccc(Br)cc2)c1C#N`, with > 35 µM (inactive).
Turning to `CN(C)C/C=C(\c1ccc(Br)cc1)c1cccnc1`, the AC50 was > 35 µM (inactive).
For `C/C1=C\[C@@H](C)C/C=C/[C@H]2[C@@H]3O[C@]3(C)[C@@H](C)[C@H]3[C@H](Cc4c[nH]c5ccccc45)NC(=O)[C@]32C(=O)/C=C/C(=O)[C@@H]1O`, the AC50 was 9.84 µM.
Then `CCC1CCCCN1S(=O)(=O)c1ccc(NC(=O)c2nc(S(C)(=O)=O)ncc2Cl)cc1` (centres undefined), with 3.73 µM; and `Cc1cc(C)cc(NC(=O)/C(C#N)=C/c2cn(CC(=O)NCc3ccco3)c3ccccc23)c1`, with 8.5 µM.
As for `O=C1/C(=C\c2c(NCCOCCO)nc3ccccn3c2=O)SC(=S)N1Cc1ccco1`, the figure is > 35 µM (inactive); as for `O=[N+]([O-])/C=C/c1cn(Cc2ccc(Cl)cc2)c2ccccc12`, 15.9 µM; as for `CCN(C(=O)CCN1C(=O)c2ccccc2S1(=O)=O)c1ccccc1`, > 35 µM (inactive).
`COc1ccc(Cn2c(SCc3ccc(C)cc3)nc3cc(OC)c(OC)cc3c2=N)cc1Cl`: the AC50 is > 35 µM (inactive).
Then `CCOc1ccc(NC(=S)NC(=O)/C=C/c2ccc(C)cc2)c([N+](=O)[O-])c1`, with 21 µM.
Then `CCc1nc(N=Nc2c(O)[nH]c3ccccc23)c2c3c(sc2n1)CCC3`, with 20.7 µM.
Then `C=C1/C=C(\C)[C@](C)(O)C[C@H](O)CC(=O)[C@H](O)[C@@H](O)[C@H](C)C[C@H](C)OC(=O)/C(C)=C/CC/C=C/[C@@H]2O[C@H]2C[C@H](C)C1`, with > 35 µM (inactive); and `Cc1ccc(C(=O)/C=C\C(=O)c2ccc(C)cc2)cc1`, with 36.7 µM; and `Cc1nn(Cc2c(Cl)cccc2Cl)c(C)c1NC(=O)c1cn(-c2ccccc2)nc1-c1ccccc1`, with 19.2 µM.
With `O=S1(=O)CCOC[C@H](CC2CCCCC2)N1Cc1cccc(Cl)c1`, the AC50 is > 35 µM (inactive).
Then `COCc1cc(C)nc(SCC(=O)Nc2nc(C)cs2)c1C#N`, with > 35 µM (inactive); and `COc1ccc(NC(=S)NC(NC(=O)/C=C/c2ccccc2)C(Cl)(Cl)Cl)cc1` (centres undefined), with > 35 µM (inactive).
Then `COc1cc(-c2cc(-c3ccccc3)nc(SCC(=O)Nc3nccs3)c2C#N)cc(OC)c1OC`, with > 35 µM (inactive).
As for `COc1ccc2c(c1)CCc1c(C(=O)Nc3cc(C)n(Cc4ccc(Cl)cc4)n3)noc1-2`, the figure is 21.9 µM; as for `O=C(/C=C/c1ccc(F)cc1)NC(=S)Nc1ccccc1C(=O)NC1CCCCC1`, > 35 µM (inactive); as for `Cc1ccc2c(c1)C(=O)C(=O)N2Cc1ccc(Br)cc1`, > 35 µM (inactive).
For the molecule `Cc1[nH]nc2nc(SCC(=O)NCCC3=CCCCC3)n(-c3ccc(Br)cc3)c(=N)c12`, the AC50 was 17.1 µM.
Then `CCOc1cc(/C=C\[N+](=O)[O-])ccc1OCC(=O)Nc1ccccc1C`, with 6.53 µM; and `O=C(NC[C@H]1CCCO1)c1cccc2c1C(=O)c1ccc(-c3ccc(F)cc3OCc3ccccc3)cc1S2(=O)=O`, with > 35 µM (inactive).
Then `Cc1ccc(Sc2c([N+](=O)[O-])c(=O)n(C)c3ccccc23)cc1`, with > 35 µM (inactive); and `Oc1ccc(/C=N/N2CCN(C3c4ccccc4-c4ccccc43)CC2)cc1O`, with 24 µM.
On to `CCOc1ccc(NCc2cccn2-c2nnc(N3CCC(C(=O)NCCCN4CC(C)CC(C)C4)CC3)s2)cc1` (centres undefined), for which the AC50 is > 35 µM (inactive).
Regarding `COc1cc(/C=C2/C(=N)N3C=CSC3=NC2=O)ccc1OCCCOc1cc(C)ccc1C`, the AC50 is 16.2 µM.
As for `COc1ccc(NC(=O)C(=O)N/N=C\c2ccc(CNC(=O)C(=O)Nc3ccc(C)c(C)c3)o2)c(OC)c1`, the figure is 26.1 µM; as for `CCOC(=O)/C(=C\c1ccc(OC(F)F)cc1)C1=Nn2c(nnc2-c2ccc(Cl)cc2)SC1`, 4.71 µM.
With `CC1(C)C[C@H](O)[C@]2(CO)[C@H](O)C[C@]3(C)C(=CCC4[C@@]5(C)CC[C@H](O)C(C)(C)C5CC[C@]43C)[C@@H]2C1` (some centres undefined), the AC50 is > 35 µM (inactive).
Then `CCOc1cc(/C=N/Nc2cc(C)nc(-n3nc(C)cc3C)n2)ccc1O`, with > 35 µM (inactive); and `O=C(Cn1c(C(F)(F)F)nc2ccccc21)N=Nc1c(O)[nH]c2ccc(Br)cc12`, with 29.8 µM; and `O=C(N/C=N/OCc1ccc(Cl)cc1Cl)NOCc1ncc(C(F)(F)F)cc1Cl`, with > 35 µM (inactive).
As for `CC(C)CC(NC(=O)c1ccc(Cl)cc1)C(=O)OCC(=O)c1ccc2c(c1)NC(=O)CO2` (centres undefined), the figure is 5.62 µM.
As for `COc1ccc(C(=O)/C=C/C(=O)N(CC(=O)NC2CCCCC2)Cc2cccs2)c(O)c1`, the figure is 24.5 µM; as for `COc1ccc(NC(=O)CSc2nc3ccc(Nc4nc(N5CCOCC5)nc(N5CCOCC5)n4)cc3s2)cc1`, > 35 µM (inactive).
In the case of `CCCCNC(=O)c1ccc(Cn2c(=S)[nH]c3c([nH]c4ccc(OC)cc43)c2=O)cc1`, the AC50 is 4.77 µM.
Then `CN(c1ccccc1)c1ccc(/C=C/[N+](=O)[O-])cc1`, with 10.2 µM.
Then `CCOCCCNC(=O)c1ccc2c(c1)N=C(CC)c1cc(Br)ccc1S2`, with > 35 µM (inactive); and `O=C(CN(c1ccc(Br)cc1)S(=O)(=O)c1ccc(Cl)c([N+](=O)[O-])c1)NCCc1ccccc1`, with > 35 µM (inactive); and `COc1ccc(-c2oc(=O)c3cc(OC)c(OC)cc3c2/C=C/c2cccc([N+](=O)[O-])c2)cc1`, with > 35 µM (inactive).
Then `Cc1ccc(-c2nc(NC(=O)c3nn(C)cc3[N+](=O)[O-])sc2C)cc1C`, with 3.62 µM; and `COc1ccc(-c2cc3ccccc3oc2=O)cc1NC(=S)NC(=O)c1ccc2c(c1)OCCO2`, with 6.36 µM; and `COC(=O)Cc1csc(/N=C/c2c(O)n(-c3cccc(C(F)(F)F)c3)c(=O)c3ccccc23)n1`, with 18.1 µM.
Consider `Cc1cc(C)cc(Cn2ncc(Cl)c(Cl)c2=O)c1`, for which the AC50 was > 35 µM (inactive).
